ChEMBL document CHEMBL1132233, “6-Anilinouracil-based inhibitors of Bacillus subtilis DNA polymerase III: antipolymerase and antimicrobial structure-activity relationships based on substitution at uracil N3” (J Med Chem, 1999)
Converted amounts (≈) assume the structure as drawn.

Legend:
[1] = Compound was tested for inhibitory activity against DNA pol III of Bacillus subtilis
Outline: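 Homogeneous recombinant B. subtilis DNA pol III was assayed on activated calf thymus DNA. Apparent Ki was determined with a truncated assay lacking the competitor dGTP. Values are the average of three independent experiments.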

Bacillus subtilis = experiment: Minimum inhibitory concentration against Bacillus subtilis; format: functional
Outline: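 Test organism was penicillin-sensitive B. subtilis strain BD54. A log-phase culture was diluted to 10^4 cells/mL in Luria broth. Inhibitors in DMSO were added at 0–100 µM, with final DMSO at 1%. Cultures were incubated 24 h at 37 °C and growth was scored by eye. MIC is the lowest concentration with no apparent growth, averaged over three independent experiments.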

[2] = biological target: DNA polymerase III (Bacillus subtilis); experiment: Compound was tested for inhibitory activity against DNA polymerase III of Bacillus subtilis

## CCn1c(=O)cc(Nc2ccc3c(c2)CCC3)[nH]c1=O
[1]
  Ki: 310 nM
Bacillus subtilis
  MIC: 3 µM (≈ 0.814 µg/mL)

## C=CCn1c(=O)cc(Nc2ccc3c(c2)CCC3)[nH]c1=O
[1]
  Ki: 380 nM
Bacillus subtilis
  MIC: 3 µM (≈ 0.85 µg/mL)

## CCc1cc(Nc2cc(O)nc(O)n2)ccc1C
[1]
  Ki: 1000 nM
Bacillus subtilis
  MIC: 30 µM (≈ 7.36 µg/mL)

## Oc1cc(Nc2ccc3c(c2)CCC3)nc(O)n1
[1]
  Ki: 1200 nM
Bacillus subtilis
  MIC: 30 µM (≈ 7.3 µg/mL)

## Cn1c(=O)cc(Nc2ccc3c(c2)CCC3)[nH]c1=O
[1]
  Ki: 1340 nM
Bacillus subtilis
  MIC: 5 µM (≈ 1.29 µg/mL)

## CCc1cc(Nc2cc(=O)n(CC)c(=O)[nH]2)ccc1C
Bacillus subtilis
  MIC: 1.5 µM (≈ 0.41 µg/mL)
[2]
  Ki: 120 nM

## CCc1cc(Nc2cc(=O)n(CCCO)c(=O)[nH]2)ccc1C
[1]
  Ki: 730 nM
Bacillus subtilis
  MIC: 3 µM (≈ 0.91 µg/mL)

## CCc1cc(Nc2cc(=O)n(CCOC)c(=O)[nH]2)ccc1C
[1]
  Ki: 580 nM
Bacillus subtilis
  MIC: 3 µM (≈ 0.91 µg/mL)

## C=CCn1c(=O)cc(Nc2ccc(C)c(CC)c2)[nH]c1=O
[1]
  Ki: 210 nM
Bacillus subtilis
  MIC: 1.5 µM (≈ 0.428 µg/mL)

## CCCCCCn1c(=O)cc(Nc2ccc3c(c2)CCC3)[nH]c1=O
[1]
  Ki: 240 nM
Bacillus subtilis
  MIC: > 100 µM

## CCCn1c(=O)cc(Nc2ccc3c(c2)CCC3)[nH]c1=O
Bacillus subtilis
  MIC: 11 µM (≈ 3.14 µg/mL)
[2]
  Ki: 310 nM

## CCCCn1c(=O)cc(Nc2ccc3c(c2)CCC3)[nH]c1=O
Bacillus subtilis
  MIC: 3 µM (≈ 0.898 µg/mL)
[2]
  Ki: 90 nM

## CCc1cc(Nc2cc(=O)n(CCO)c(=O)[nH]2)ccc1C
[1]
  Ki: 590 nM
Bacillus subtilis
  MIC: 3 µM (≈ 0.868 µg/mL)

## CCc1cc(Nc2cc(=O)n(CCCOC)c(=O)[nH]2)ccc1C
[1]
  Ki: 1000 nM
Bacillus subtilis
  MIC: 1.5 µM (≈ 0.476 µg/mL)
